Measurements of several laboratories.
Each line is one published result; the experiments were not run side by side.
Effect on: cell growth or viability

| SMILES | cell line | test | setting | quantity | value |
| --- | --- | --- | --- | --- | --- |
| COc1ccc(C(=O)c2c[nH]c3ncc(-c4ccc(N5CCNCC5)nc4)cc23)cc1 | MRC5 | MTT | 10 µM, 48 h | viability | 99.2% |
| COc1c2c(cc3c1OCO3)[C@]13C=C[C@H](OC)C[C@@H]1[N@](C2)C[C@H]3OC(=O)c1ccco1 | MRC5 | WST-1 | – | IC50 | > 10000 nM |
| C/C1=C/C(=O)O[C@@H]2C[C@@H](CC[C@H](C)/C=C\C=C\CC1)O[C@@](OCCc1ccccc1)([C@@H]1CSC(=O)N1)C2 | MDA-MB-231 | MTT | 72 h | IC50 | 2710 nM |
| COc1cc2c(cc1OS(N)(=O)=O)CC[C@@H]1[C@@H]2CC[C@]2(C)[C@@H](OS(N)(=O)=O)CC[C@@H]12 | MDA-MB-231 | – | – | GI50 | 290 nM |
| O=C(c1cccc(F)c1)c1c[nH]c2ncc(-c3ccc(N4CCNCC4)nc3)cc12 | MRC5 | MTT | 10 µM, 48 h | viability | 66.2% |
| C1COCCN1.COc1ccc(/C=C\c2cc(I)c(OC)c(I)c2)cc1OP(=O)(O)O | KM-20L2 | SRB | 48 h | GI50 | > 1 µg/mL |
| O=C(c1ccc(F)cc1)c1c[nH]c2ncc(-c3ccc(N4CCNCC4)nc3)cc12 | MRC5 | MTT | 10 µM, 48 h | viability | 89.4% |
| C/C1=C/C(=O)O[C@@H]2C[C@@H](CC[C@H](C)/C=C\C=C\CC1)O[C@@](O)([C@@H]1CSC(=O)N1Cc1ccccc1)C2 | MDA-MB-231 | MTT | 72 h | IC50 | 2720 nM |
| COc1cc2c(cc1OS(N)(=O)=O)CCN(Cc1cc(Br)c(OC)c(OC)c1)C2 | MDA-MB-231 | WST-1 | 96 h | GI50 | 30 nM |
| CO[C@]1([C@@H]2CSC(=O)N2CCCO)C[C@H]2C[C@@H](CC[C@H](C)/C=C\C=C\CC/C(C)=C\C(=O)O2)O1 | MDA-MB-231 | MTT | 72 h | IC50 | > 50000 nM |
| N.N.[Cl][Pt][Cl] | BEL-7404 | MTT | 48 h | IC50 | 13100 nM |
| CCCS(=O)(=O)Nc1ccc(F)c(C(=O)c2c[nH]c3ncc(Cl)cc23)c1F | A-375 | – | – | EC50 | 30 nM |
